According to ChEMBL document CHEMBL1221292, “Design, synthesis, and evaluation of quinazoline T cell proliferation inhibitors” (Bioorg Med Chem, 2010):
Calls of active or inactive are those of the source. The calls are words filed in the database; no cut-off is given here.

Key:
MDA-MB-231 [1] = assay: Antiproliferative activity against stimulated human MDA-MB-231 cells after 72 hrs by BrdU incorporation assay; format: functional, cell-based; conditions: MDA-MB-231, 72 h
Procedure, shortened: (§1)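 Non-hematopoietic lines grown in DMEM, serum-starved 12 h, then stimulated: 10% FCS (HEK293, A375), PDGF 30 ng/mL (NIH 3T3), EGF 30 ng/mL (MDA-MB-231). 1 × 10^5 cells cultured 3 days over increasing inhibitor concentrations, duplicate wells. Proliferation by 10 µM BrdU labelling with colorimetric anti-BrdU-POD ELISA (TMB).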

Jurkat [2] = assay: Inhibition of TCR-mediated SLP76 phosphorylation in human Jurkat cells after 16 hrs by Western blotting; format: cell-based
Procedure, shortened: (§2)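 Jurkat treated 16 h with inhibitor, then stimulated 1 min at 37 °C with C305 (1:500) or mock PBS. Cells lysed at 2 × 10^7 cells/mL in NP-40 buffer with phosphatase and protease inhibitors. SLP-76 immunoprecipitated; pTyr detected by Western blot with 4G-10. For ZAP-70 activity, ZAP-70 IP was incubated with recombinant His-SLP-76 and 5 µM ATP for 15 min at 30 °C, then blotted for pTyr.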

MDA-MB-231 [3] = assay: Antiproliferative activity against non-stimulated human MDA-MB-231 cells after 72 hrs by BrdU incorporation assay; format: functional, cell-based; conditions: MDA-MB-231, 72 h
PBMC [4] = assay: Cell cycle arrest in human PBMC assessed as accumulation at subG1 phase by flow cytometry; format: functional
Procedure, shortened: (§3)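 PBMC treated with inhibitor 12 and 24 h, then pelleted, PBS-washed and fixed in cold 70% ethanol for at least 12 h. RNase A added for 30 min in the dark, then propidium iodide; DNA content analysed by FACS for G2 and sub-G1 fractions.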

HEK293 [5] = assay: Antiproliferative activity against non-stimulated human HEK293 cells after 72 hrs by BrdU incorporation assay; format: functional, cell-based; conditions: HEK293, 72 h
Jurkat [6] = assay: Inhibition of PMA/anti-CD28-stimulated IL2 production in human Jurkat cells […] after 12 hrs by ELISA; format: functional, cell-based
Procedure, shortened: (§4)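 Jurkat or PBMC treated 12 h with 1 µM, 0.5 µM or no inhibitor. 1 × 10^6 cells were then stimulated 12 h with plate-bound anti-TCR C305 (1:500) alone, or with anti-CD28 (1:100) and/or PMA (50 ng/ml); ionomycin 1 µM was also used. Cells spun out at 130g. Supernatant IL-2 measured by ELISA, absorbance 450 nm.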

PBMC [7] = assay: Antiproliferative activity against LPS-stimulated human PBMC after 72 hrs by BrdU incorporation assay; format: functional, cell-based
Procedure, shortened: (§5)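 PBMC isolated from healthy donor blood on Ficoll. CD3+ T cells purified with anti-CD3 (autoMACS), identity confirmed as CD3+ by flow cytometry; CD3-depleted PBMC also kept. Stimulation: ConA (10 µg/mL), ODN2006 (0.5 µg/mL) or LPS (50 µg/mL); depleted PBMC got ODN2006 or LPS. Cultured 72 h with inhibitor. Read-out was BrdU uptake, normalized to maximal proliferation without inhibitor.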

PBMC [8] = assay: Cell cycle arrest in human PBMC assessed as accumulation at G2 phase by flow cytometry; format: functional; procedure, shortened: as §3
HEK293 [9] = assay: Antiproliferative activity against FCS-stimulated human HEK293 cells after 72 hrs by BrdU incorporation assay; format: functional, cell-based; conditions: HEK293, 72 h; procedure, shortened: as §1
[10] = Antiproliferative activity against stimulated human keratinocytes after 72 hrs by BrdU incorporation assay; format: functional, cell-based; conditions: Keratinocyte
Jurkat [11] = assay: Antiproliferative activity against human Jurkat cells after 72 hrs by BrdU incorporation assay; format: functional, cell-based
Procedure, shortened: (§6)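 Cells grown in RPMI at 37 °C, 5% CO2, then serum-starved 12 h. PBMC stimulated with ConA 10 µg/mL; Jurkat need no stimulation. 1 × 10^5 cells cultured 3 days with or without inhibitor, duplicate wells. Labelled with 10 µM BrdU, DNA denatured, anti-BrdU-POD added, colorimetric TMB read-out; IC50 derived.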

PC-3 [12] = assay: Antiproliferative activity against non-stimulated human PC3 after 72 hrs by BrdU incorporation assay; format: functional, cell-based; conditions: PC-3, 72 h
Splenocyte [13] = assay: Inhibition of irradiated BALB/c mouse splenocyte-stimulated IL2 secretion in 2C mouse splenocyte after 72 hrs by mixed lymphocyte reaction; format: functional, cell-based
Procedure, shortened: (§7)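 MLR: splenocytes from 2c mice stimulated by irradiated BALB/c splenocytes in the presence of compound at the specified concentrations, 96-well cultures up to 72 h. Supernatants collected at 24, 48 and 72 h; IL-2 measured by ELISA at 450 nm.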

Jurkat [14] = assay: Inhibition of anti-TCR/antiCD28-stimulated IL2 production in human Jurkat cells […] after 12 hrs by ELISA; format: functional, cell-based; procedure, shortened: as §4
PC-3 [15] = assay: Antiproliferative activity against stimulated human PC3 after 72 hrs by BrdU incorporation assay; format: functional, cell-based; conditions: PC-3, 72 h
Jurkat [16] = assay: Antiproliferative activity against ConA-stimulated human Jurkat after 72 hrs by BrdU incorporation assay; format: functional, cell-based
PBMC [17] = assay: Antiproliferative activity against non-stimulated human PBMC after 72 hrs by BrdU incorporation assay; format: cell-based
Jurkat [18] = assay: Inhibition of anti-TCR-stimulated IL2 production in human Jurkat cells […] by ELISA; format: functional, cell-based; procedure, shortened: as §4
PBMC [19] = assay: Inhibition of anti-TCR/PMA-stimulated IL2 production in human PBMC cells […] after 12 hrs by ELISA; format: functional, cell-based; procedure, shortened: as §4
PBMC [20] = assay: Antiproliferative activity against ODN2006-stimulated human PBMC after 72 hrs by BrdU incorporation assay; format: functional, cell-based; procedure, shortened: as §5
A-375 [21] = assay: Antiproliferative activity against non-stimulated human A375 cells after 72 hrs by BrdU incorporation assay; format: functional, cell-based; conditions: A-375, 72 h
Jurkat [22] = assay: Inhibition of TCR-mediated Zap70 phosphorylation in human Jurkat cells after 16 hrs by Western blotting; format: cell-based; procedure, shortened: as §2
NIH3T3 [23] = assay: Antiproliferative activity against PDGF-stimulated mouse NIH/3T3 cells after 72 hrs by BrdU incorporation assay; format: functional, cell-based; conditions: NIH3T3, 72 h; procedure, shortened: as §1
PBMC [24] = assay: Antiproliferative activity against ConA-stimulated human PBMC after 72 hrs by BrdU incorporation assay; format: functional, cell-based; procedure, shortened: as §6
PBMC [25] = assay: Antiproliferative activity against CD3+ expressing human PBMC after 72 hrs by BrdU incorporation assay; format: functional, cell-based; procedure, shortened: as §5
PBMC [26] = assay: Inhibition of anti-TCR-stimulated IL2 production in human PBMC cells […] after 12 hrs by ELISA; format: functional, cell-based; procedure, shortened: as §4
NIH3T3 [27] = assay: Antiproliferative activity against non-stimulated mouse NIH/3T3 cells after 72 hrs by BrdU incorporation assay; format: functional, cell-based; conditions: NIH3T3, 72 h
PBMC [28] = assay: Antiproliferative activity against CD3 deficient human PBMC after 72 hrs by BrdU incorporation assay; format: functional, cell-based; procedure, shortened: as §5
PBMC [29] = assay: Inhibition of PMA/anti-CD28-stimulated IL2 production in human PBMC cells up to 5 uM after 12 hrs by ELISA; format: functional, cell-based; procedure, shortened: as §4
Splenocyte [30] = assay: Inhibition of irradiated BALB/c mouse splenocyte-stimulated IL2 secretion in 2C mouse splenocyte at 1 uM after 24 hrs by mixed lymphocyte reaction; format: functional, cell-based; procedure, shortened: as §7
A-375 [31] = assay: Antiproliferative activity against FCS-stimulated human A375 cells after 72 hrs by BrdU incorporation assay; format: functional, cell-based; conditions: A-375, 72 h; procedure, shortened: as §1
Jurkat [32] = assay: Antiproliferative activity against non-stimulated human Jurkat cells after 72 hrs by BrdU incorporation assay; format: functional, cell-based; procedure, shortened: as §6

With COc1cc(-c2nc(Nc3ccc(C)cc3)c3ccccc3n2)cc(OC)c1OC the IC50 (MDA-MB-231 [1]) was greater than 10000 nM, the inhibition (Jurkat [2]) was “Dose-dependent effect” and the IC50 (MDA-MB-231 [3]) was greater than 10000 nM. For the same compound, the Activity (PBMC [4]) was 9.5%, the IC50 (HEK293 [5]) was 10000 nM and the inhibition (Jurkat [6]) was “inactive”. It also gave an IC50 (PBMC [7]) of 500 nM, an Activity (PBMC [8]) of 50% and an IC50 (HEK293 [9]) of 10000 nM. The IC50 [10] was greater than 10000 nM, the IC50 (Jurkat [11]) was 29 nM and the IC50 (PC-3 [12]) was 10000 nM. For the same compound, the inhibition (Splenocyte [13]) was “inactive”, the inhibition (Jurkat [14]) was “inactive” and the IC50 (PC-3 [15]) was greater than 10000 nM. The IC50 (Jurkat [16]) was 100 nM, the IC50 (PBMC [17]) was 50 nM and the inhibition (Jurkat [18]) was “inactive”. For the same compound, the inhibition (PBMC [19]) was “inactive”, the IC50 (PBMC [20]) was 500 nM and the IC50 (A-375 [21]) was 800 nM. The inhibition (Jurkat [22]) was “Dose-dependent effect”, the IC50 (NIH3T3 [23]) was 7000 nM and the IC50 (PBMC [24]) was 70 nM. The IC50 (PBMC [25]) was 100 nM, the inhibition (PBMC [26]) was “inactive” and the IC50 (NIH3T3 [27]) was 3000 nM. The Activity (PBMC [28]) was “Active”, the inhibition (PBMC [29]) was “inactive” and the inhibition (Splenocyte [30]) was “inactive”. It also gave an IC50 (A-375 [31]) greater than 10000 nM and an IC50 (Jurkat [32]) of 50 nM.
